Test results reported in paper PMC3895945 (Nuclear medicine and biology, 2013).
Each block holds one compound with its values, some of them ahead of it.

Experiments:
9L glioma cells = experiment: In vitro uptake studies in 9L cells; format: cell-based; settings: for uptake in 9L cells: result in words; for uptake relative to that of FET: 9L glioma cells, 5-120 min incubation at 37 °C
Method in brief: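 9L gliosarcoma cells were grown in DMEM with 10 % FBS (37 °C, 5 % CO2) and plated at 2.0 × 10^5 cells/well 24 h ahead. Cells were washed with warm PBS containing Ca2+/Mg2+, then given radiolabeled test compound in PBS (~500,000 cpm/mL/well) at 37 °C for 5, 30, 60 or 120 min. They were washed with ice-cold PBS, lysed in 0.1N NaOH and gamma-counted. Uptake was normalised to protein (modified Lowry) as %uptake/100 μg protein, in triplicate.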

In vitro metabolism [1] = format: in vitro ADME, rat; settings: for half-life: Fisher 344, rat, fresh heparinized rat whole blood
Method in brief: (§1)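 Radiolabeled test compound (~3 MBq in 50 μL PBS) was added to 1.0 mL preheated blood or a PBS control at 37 °C. Rat blood was freshly drawn from anesthetized Fisher 344 rats into heparin (100 unit/mL); heparinized human blood had been stored at −70 °C. Aliquots taken at 5–120 min were deproteinized with 1 % picric acid and centrifuged. Supernatant was analysed by C-18 radio-HPLC. Percent intact compound versus time was fitted to first-order kinetics.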

In vitro metabolism [2] = format: in vitro ADME, human
Method in brief: as §1

[3] = In vivo metabolism studies of FET prodrugs in Fisher 344 rats; settings: blood drawn 5 min after intravenous injection
Method in brief: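 Fisher 344 rats received ~37 MBq radiolabeled test compound intravenously. Blood was drawn from the heart 5 min post-injection. 50 μL aliquots were deproteinized with 1 % picric acid and centrifuged at 12,000g. Supernatant was run on C-18 HPLC (CH3CN/0.1 % formic acid), and fractions were gamma-counted. Parent and radio-metabolites were identified by retention time.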

9L tumors [4] = experiment: In vivo biodistribution in Fisher rats with 9L glioma tumors; parameters: species or system Fischer 344 rats; settings: for Tissue distribution Tumor: 9L tumor; for tumor uptake kinetics and retention: biodistribution 30 to 60 min, result in words; for Tumor/Blood / Tumor/Brain / Tumor/Muscle: ratio; for time to maximum uptake in the tumors: biodistribution, 9L tumors
9L tumors [5] = experiment: Dynamic small animal PET imaging in rats bearing 9L tumors; format: in vivo, Fisher rats; settings: for maximum tumor-to-muscle ratio: PET region-of-interest analysis; for maximum tumor-to-muscle ratio / time to maximum tumor uptake: 9L tumors; for time to maximum tumor uptake / tumor uptake kinetics and retention: PET time-activity curves; for tumor uptake kinetics and retention: result in words
[6] = 30 min after intravenous injection
[7] = 60 min after intravenous injection
[8] = 30 min after intravenous injection, listed as FET-Ala([^18F]3)

half-life (In vitro metabolism [1]): 5.8 min
half-life (In vitro metabolism [2]; human, heparinized human whole blood): 0.8 min
metabolized to FET [3]: 79%
Tissue distribution Tumor (9L tumors [4]; [6]): 1.18 ± 0.10 % ID/g
Tissue distribution Tumor (9L tumors [4]; [7]): 1.10 ± 0.29 % ID/g
Tissue distribution Blood (9L tumors [4]; [6]): 0.72 ± 0.03 % ID/g
Tissue distribution Bone (9L tumors [4]; [6]): 0.41 ± 0.03 % ID/g
Tissue distribution Brain (9L tumors [4]; [6]): 0.31 ± 0.01 % ID/g
Tissue distribution Heart (9L tumors [4]; [6]): 0.67 ± 0.03 % ID/g
Tissue distribution Kidney (9L tumors [4]; [6]): 0.58 ± 0.02 % ID/g
Tissue distribution Liver (9L tumors [4]; [6]): 0.66 ± 0.02 % ID/g
Tissue distribution Lung (9L tumors [4]; [6]): 0.62 ± 0.02 % ID/g
Tissue distribution Muscle (9L tumors [4]; [6]): 0.54 ± 0.01 % ID/g
Tissue distribution Pancreas (9L tumors [4]; [6]): 3.06 ± 0.38 % ID/g
Tissue distribution Skin (9L tumors [4]; [6]): 0.69 ± 0.20 % ID/g
Tissue distribution Spleen (9L tumors [4]; [6]): 0.74 ± 0.06 % ID/g
Tissue distribution Blood (9L tumors [4]; [7]): 0.72 ± 0.03 % ID/g
Tissue distribution Bone (9L tumors [4]; [7]): 0.46 ± 0.03 % ID/g
Tissue distribution Brain (9L tumors [4]; [7]): 0.38 ± 0.02 % ID/g
Tissue distribution Heart (9L tumors [4]; [7]): 0.66 ± 0.03 % ID/g
Tissue distribution Kidney (9L tumors [4]; [7]): 0.57 ± 0.02 % ID/g
Tissue distribution Liver (9L tumors [4]; [7]): 0.65 ± 0.02 % ID/g
Tissue distribution Lung (9L tumors [4]; [7]): 0.61 ± 0.03 % ID/g
Tissue distribution Muscle (9L tumors [4]; [7]): 0.60 ± 0.03 % ID/g
Tissue distribution Pancreas (9L tumors [4]; [7]): 3.52 ± 0.26 % ID/g
Tissue distribution Skin (9L tumors [4]; [7]): 0.73 ± 0.16 % ID/g
Tissue distribution Spleen (9L tumors [4]; [7]): 0.71 ± 0.03 % ID/g
tumor uptake kinetics and retention (9L tumors [4]): long retention
time to maximum uptake in the tumors (9L tumors [4]): ≤ 30 min
Tumor/Blood (9L tumors [4]; [6]): 1.6
Tumor/Brain (9L tumors [4]; [6]): 3.8
Tumor/Muscle (9L tumors [4]; [6]): 2.2
Tumor/Blood (9L tumors [4]; [8]): 1.64 ± 0.15
Tumor/Brain (9L tumors [4]; [8]): 3.81 ± 0.35
Tumor/Muscle (9L tumors [4]; [8]): 2.18 ± 0.19
Tumor/Blood (9L tumors [4]; [7]): 1.53 ± 0.41
Tumor/Brain (9L tumors [4]; [7]): 2.89 ± 0.78
Tumor/Muscle (9L tumors [4]; [7]): 1.83 ± 0.49
maximum tumor-to-muscle ratio (9L tumors [5]): 5
time to maximum tumor uptake (9L tumors [5]): ≤ 20 min
tumor uptake kinetics and retention (9L tumors [5]): long retention
Compound: C[C@H](NC(=O)[C@@H](N)Cc1ccc(OCC[18F])cc1)C(=O)O [FET-Ala ([^18F]3), O-(2-[^18F]fluoroethyl)-L-tyrosyl-L-alanine]
uptake in 9L cells (9L glioma cells): negligible uptake
uptake relative to that of FET (9L glioma cells): less than 1%

t1/2 Rat blood (In vitro metabolism [1]; hydrolysis to FET in rat blood at 37 °C, average of two experiments): 17.3 min
t1/2 Human blood (In vitro metabolism [2]; hydrolysis to FET in human blood at 37 °C, average of two experiments): 22.7 min
metabolized to FET [3]: 72%
Tissue distribution Tumor (9L tumors [4]; [6]): 0.81 ± 0.30 % ID/g
Tissue distribution Tumor (9L tumors [4]; [7]): 0.56 ± 0.33 % ID/g
Tissue distribution Blood (9L tumors [4]; [6]): 0.72 ± 0.02 % ID/g
Tissue distribution Bone (9L tumors [4]; [6]): 0.41 ± 0.01 % ID/g
Tissue distribution Brain (9L tumors [4]; [6]): 0.33 ± 0.02 % ID/g
Tissue distribution Heart (9L tumors [4]; [6]): 0.67 ± 0.03 % ID/g
Tissue distribution Kidney (9L tumors [4]; [6]): 0.57 ± 0.01 % ID/g
Tissue distribution Liver (9L tumors [4]; [6]): 0.67 ± 0.02 % ID/g
Tissue distribution Lung (9L tumors [4]; [6]): 0.59 ± 0.01 % ID/g
Tissue distribution Muscle (9L tumors [4]; [6]): 0.52 ± 0.04 % ID/g
Tissue distribution Pancreas (9L tumors [4]; [6]): 2.74 ± 0.39 % ID/g
Tissue distribution Skin (9L tumors [4]; [6]): 0.44 ± 0.03 % ID/g
Tissue distribution Spleen (9L tumors [4]; [6]): 0.76 ± 0.05 % ID/g
Tissue distribution Blood (9L tumors [4]; [7]): 0.74 ± 0.06 % ID/g
Tissue distribution Bone (9L tumors [4]; [7]): 0.45 ± 0.04 % ID/g
Tissue distribution Brain (9L tumors [4]; [7]): 0.47 ± 0.06 % ID/g
Tissue distribution Heart (9L tumors [4]; [7]): 0.68 ± 0.05 % ID/g
Tissue distribution Kidney (9L tumors [4]; [7]): 0.57 ± 0.05 % ID/g
Tissue distribution Liver (9L tumors [4]; [7]): 0.66 ± 0.05 % ID/g
Tissue distribution Lung (9L tumors [4]; [7]): 0.62 ± 0.06 % ID/g
Tissue distribution Muscle (9L tumors [4]; [7]): 0.67 ± 0.06 % ID/g
Tissue distribution Pancreas (9L tumors [4]; [7]): 2.92 ± 0.44 % ID/g
Tissue distribution Skin (9L tumors [4]; [7]): 0.46 ± 0.01 % ID/g
Tissue distribution Spleen (9L tumors [4]; [7]): 0.80 ± 0.12 % ID/g
washout from 9L tumors (9L tumors [4]; at 60 min (from 30 min)): 31%
time to maximum uptake in the tumors (9L tumors [4]): ≤ 30 min
Tumor/Blood (9L tumors [4]; [6]): 1.13 ± 0.42
Tumor/Brain (9L tumors [4]; [6]): 2.45 ± 0.92
Tumor/Muscle (9L tumors [4]; [6]): 1.56 ± 0.59
Tumor/Blood (9L tumors [4]; [7]): 0.76 ± 0.45
Tumor/Brain (9L tumors [4]; [7]): 1.19 ± 0.72
Tumor/Muscle (9L tumors [4]; [7]): 0.84 ± 0.50
maximum tumor-to-muscle ratio (9L tumors [5]): 5
time to maximum tumor uptake (9L tumors [5]): ≤ 20 min
tumor uptake kinetics and retention (9L tumors [5]): washout
Compound: N[C@@H](Cc1ccc(OCC[18F])cc1)C(=O)NCC(=O)O [FET-Gly ([^18F]2), O-(2-[^18F]fluoroethyl)-L-tyrosyl-L-glycine]
uptake in 9L cells (9L glioma cells): negligible uptake
uptake relative to that of FET (9L glioma cells): less than 1%

Further lines, the compound ahead of its results:

Compound: CC(=O)N[C@@H](Cc1ccc(OCC[18F])cc1)C(=O)O [AcFET ([^18F]4), N-acetyl O-(2-[^18F]fluoroethyl)-L-tyrosine]
uptake in 9L cells (9L glioma cells): negligible uptake
uptake relative to that of FET (9L glioma cells): less than 1%
half-life (In vitro metabolism [1]): 77.5 min
stability in human blood (In vitro metabolism [2]; human blood, 37 °C): completely stable
metabolized to FET [3]: 66%
Tissue distribution Tumor (9L tumors [4]; [6]): 0.61 ± 0.13 % ID/g
Tissue distribution Tumor (9L tumors [4]; [7]): 0.85 ± 0.09 % ID/g
Tissue distribution Blood (9L tumors [4]; [6]): 0.69 ± 0.03 % ID/g
Tissue distribution Bone (9L tumors [4]; [6]): 0.32 ± 0.01 % ID/g
Tissue distribution Brain (9L tumors [4]; [6]): 0.26 ± 0.01 % ID/g
Tissue distribution Heart (9L tumors [4]; [6]): 0.60 ± 0.03 % ID/g
Tissue distribution Kidney (9L tumors [4]; [6]): 0.70 ± 0.07 % ID/g
Tissue distribution Liver (9L tumors [4]; [6]): 0.64 ± 0.01 % ID/g
Tissue distribution Lung (9L tumors [4]; [6]): 0.55 ± 0.04 % ID/g
Tissue distribution Muscle (9L tumors [4]; [6]): 0.45 ± 0.02 % ID/g
Tissue distribution Pancreas (9L tumors [4]; [6]): 2.54 ± 0.11 % ID/g
Tissue distribution Skin (9L tumors [4]; [6]): 0.48 ± 0.01 % ID/g
Tissue distribution Spleen (9L tumors [4]; [6]): 0.66 ± 0.02 % ID/g
Tissue distribution Blood (9L tumors [4]; [7]): 0.62 ± 0.01 % ID/g
Tissue distribution Bone (9L tumors [4]; [7]): 0.33 ± 0.01 % ID/g
Tissue distribution Brain (9L tumors [4]; [7]): 0.36 ± 0.03 % ID/g
Tissue distribution Heart (9L tumors [4]; [7]): 0.56 ± 0.02 % ID/g
Tissue distribution Kidney (9L tumors [4]; [7]): 0.57 ± 0.05 % ID/g
Tissue distribution Liver (9L tumors [4]; [7]): 0.56 ± 0.01 % ID/g
Tissue distribution Lung (9L tumors [4]; [7]): 0.51 ± 0.01 % ID/g
Tissue distribution Muscle (9L tumors [4]; [7]): 0.49 ± 0.01 % ID/g
Tissue distribution Pancreas (9L tumors [4]; [7]): 2.23 ± 0.51 % ID/g
Tissue distribution Skin (9L tumors [4]; [7]): 0.44 ± 0.01 % ID/g
Tissue distribution Spleen (9L tumors [4]; [7]): 0.65 ± 0.06 % ID/g
tumor uptake kinetics and retention (9L tumors [4]): slower uptake kinetics
Tumor/Blood (9L tumors [4]; [6]): 0.88 ± 0.19
Tumor/Brain (9L tumors [4]; [6]): 2.35 ± 0.51
Tumor/Muscle (9L tumors [4]; [6]): 1.36 ± 0.30
Tumor/Blood (9L tumors [4]; [7]): 1.37 ± 0.15
Tumor/Brain (9L tumors [4]; [7]): 2.36 ± 0.32
Tumor/Muscle (9L tumors [4]; [7]): 1.73 ± 0.19
maximum tumor-to-muscle ratio (9L tumors [5]): < 5
time to maximum tumor uptake (9L tumors [5]): 60 min
tumor uptake kinetics and retention (9L tumors [5]): slower kinetics

Compound: O=C[C@H]([18F])[C@@H](O)[C@H](O)[C@H](O)CO [FDG, 2-[^18F]fluoro-2-deoxy-D-glucose, reference compound]
tumor uptake kinetics and retention (9L tumors [5]): continuously increasing tumor uptake

Compound: N[C@@H](Cc1ccc(OCC[18F])cc1)C(=O)O [FET ([^18F]1), O-(2-[^18F]fluoroethyl)-L-tyrosine, reference compound]
uptake in 9L cells (9L glioma cells): high uptake
maximum tumor-to-muscle ratio (9L tumors [5]): 5
time to maximum tumor uptake (9L tumors [5]): ≤ 20 min
tumor uptake kinetics and retention (9L tumors [5]): long retention
